Data published in ChEMBL document CHEMBL4613248, “Twelfth-Position Deuteration of Nevirapine Reduces 12-Hydroxy-Nevirapine Formation and Nevirapine-Induced Hepatocyte Death” (J Med Chem, 2020).

Columns and labels:
[1] = test system: Hepatocyte; assay: Induction of change in Fam120A protein expression in C57BL/6J mouse primary hepatocytes at 400 uM incubated for 8 hrs by relative-quantitation label-free proteomics analysis relative to NVP; type: cell-based
In short: (§1)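 Fresh primary hepatocytes from male C57BL/6J mice aged 8–13 weeks, adhered overnight, then given fresh medium containing compound (400 μM), NVP (400 μM) or vehicle (0.2% DMSO) for 8 h. Lysate reduced (DTT) and alkylated (iodoacetamide), acetone-precipitated and digested with trypsin. Label-free Top10 nanoLC-MS with precursor ion area quantitation; unpaired t test P values, Cohen's d effect size.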

[2] = molecular target: T1, Cytochrome P450 1A2 (Homo sapiens, UniProt P05177); assay: Drug metabolism assessed as human CYP1A2-mediated formation of 12-OHNVP at 10 uM pre-incubated for 30 mins followed by addition of NADPH regenerating reagents by uHPLC-MS analysis; type: ADME; conditions: recombinant enzyme
T1 sequence (P05177 whole entry): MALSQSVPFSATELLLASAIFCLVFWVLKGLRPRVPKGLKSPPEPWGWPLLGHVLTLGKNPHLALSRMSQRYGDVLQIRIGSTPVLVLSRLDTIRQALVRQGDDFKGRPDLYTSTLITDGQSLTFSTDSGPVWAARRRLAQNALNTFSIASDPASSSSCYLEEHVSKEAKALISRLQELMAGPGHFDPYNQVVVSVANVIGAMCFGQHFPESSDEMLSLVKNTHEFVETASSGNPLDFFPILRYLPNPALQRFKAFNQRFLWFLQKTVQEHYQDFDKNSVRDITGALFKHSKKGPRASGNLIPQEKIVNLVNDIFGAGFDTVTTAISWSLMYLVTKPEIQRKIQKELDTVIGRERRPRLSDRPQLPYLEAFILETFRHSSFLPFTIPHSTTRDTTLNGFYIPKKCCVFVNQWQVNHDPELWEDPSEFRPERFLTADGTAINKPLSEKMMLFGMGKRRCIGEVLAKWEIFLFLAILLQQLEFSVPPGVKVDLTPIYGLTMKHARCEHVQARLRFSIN
In short: (§2)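 Insect-cell microsomes with single cDNA-expressed human P450 (100 nM) in 0.1 M potassium phosphate; 10 μM substrate prewarmed 5 min at 37 °C with NADPH-regenerating system, reaction started by adding microsomes; 30 min at 37 °C, 0.1% DMSO. Stopped, dried, reconstituted in methanol; triple-quadrupole SRM (12-OH 283.1→223.0, 2-OH 283.1→160.9, 3-OH 283.1→241.9), peak height; three replicates, mean ± SD.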

[3] = test system: Hepatocyte; assay: Induction of change in KlAA2013 protein expression in human primary hepatocytes at 10 uM incubated for 48 hrs by relative-quantitation label-free proteomics analysis relative to NVP; type: cell-based
In short: (§3)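 Cryoplateable pooled human hepatocytes (10 mixed-sex donors per pool; three pools), adhered overnight, then given fresh medium containing compound (10 μM), NVP (10 μM) or vehicle (0.1% DMSO) for 48 h. Lysate reduced (DTT) and alkylated (iodoacetamide), acetone-precipitated and digested with trypsin. Label-free Top10 nanoLC-MS with precursor ion area quantitation; unpaired t test P values, Cohen's d effect size.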

[4] = test system: Hepatocyte; assay: Induction of change in NOL6 protein expression in human primary hepatocytes at 10 uM incubated for 48 hrs by relative-quantitation label-free proteomics analysis relative to NVP; type: cell-based; in short: as §3
[5] = test system: Hepatocyte; assay: Induction of change in Endog protein expression in C57BL/6J mouse primary hepatocytes at 400 uM incubated for 8 hrs by relative-quantitation label-free proteomics analysis relative to NVP; type: cell-based; in short: as §1
[6] = Drug metabolism in C57BL/6J mouse primary hepatocytes assessed as Cytochrome P450-mediated formation of 12-OHD2NVP at 10 uM incubated for 24 hrs by uHPLC-MS analysis; type: ADME, cell-based
In short: (§4)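 Fresh hepatocytes from male C57BL/6J mice (8–13 weeks), adhered overnight, then 10 μM substrate or vehicle (0.1% DMSO) for 24 h. Medium extracted with acetonitrile (50% final), dried, reconstituted in methanol; uHPLC-Orbitrap targeted SIM plus PRM (monooxygenated metabolites) or high-resolution ions (O-glucuronides, 459.1510/462.1700 ±5 ppm); four experimental replicates.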

[7] = test system: Hepatocyte; assay: Induction of change in TMED9 protein expression in human primary hepatocytes at 10 uM incubated for 48 hrs by relative-quantitation label-free proteomics analysis relative to NVP; type: cell-based; in short: as §3
[8] = test system: Hepatocyte; assay: Induction of change in PLEKHA6 protein expression in human primary hepatocytes at 10 uM incubated for 48 hrs by relative-quantitation label-free proteomics analysis relative to NVP; type: cell-based; in short: as §3
[9] = Drug metabolism in C57BL/6J mouse primary hepatocytes assessed as 12-O-GlucD2NVP metabolite formation at 10 uM incubated for 24 hrs by uHPLC-MS analysis; type: ADME, cell-based, Hepatocyte; in short: as §4
[10] = test system: Hepatocyte; assay: Induction of change in ALAD protein expression in human primary hepatocytes at 10 uM incubated for 48 hrs by relative-quantitation label-free proteomics analysis relative to NVP; type: cell-based; in short: as §3
[11] = molecular target: T2, Cytochrome P450 2B6 (Homo sapiens, UniProt P20813); assay: Drug metabolism assessed as human CYP2B6-mediated formation of 12-OHNVP at 10 uM pre-incubated for 30 mins followed by addition of NADPH regenerating reagents by uHPLC-MS analysis; type: ADME; conditions: recombinant enzyme; in short: as §2
T2 sequence (P20813 whole entry): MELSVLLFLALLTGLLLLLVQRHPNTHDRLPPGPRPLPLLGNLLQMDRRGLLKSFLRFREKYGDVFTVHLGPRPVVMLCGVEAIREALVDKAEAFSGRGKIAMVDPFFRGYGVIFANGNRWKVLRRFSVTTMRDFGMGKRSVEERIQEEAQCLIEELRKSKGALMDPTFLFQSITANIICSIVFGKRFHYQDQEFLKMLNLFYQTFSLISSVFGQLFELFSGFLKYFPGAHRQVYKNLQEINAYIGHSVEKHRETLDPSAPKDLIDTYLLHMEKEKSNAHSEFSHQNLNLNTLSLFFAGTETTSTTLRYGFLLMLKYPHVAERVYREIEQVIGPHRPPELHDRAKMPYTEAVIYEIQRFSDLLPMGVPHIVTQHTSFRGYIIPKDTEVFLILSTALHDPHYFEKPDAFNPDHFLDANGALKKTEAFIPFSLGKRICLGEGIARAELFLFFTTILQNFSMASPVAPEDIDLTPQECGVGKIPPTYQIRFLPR

[12] = molecular target: Cytochrome P450 2D6 (Homo sapiens, UniProt P10635); assay: Drug metabolism assessed as human CYP2D6-mediated formation of 12-OHNVP at 10 uM pre-incubated for 30 mins followed by addition of NADPH regenerating reagents by uHPLC-MS analysis; type: ADME; conditions: recombinant enzyme; in short: as §2
[13] = test system: Hepatocyte; assay: Induction of change in RBM39 protein expression in human primary hepatocytes at 10 uM incubated for 48 hrs by relative-quantitation label-free proteomics analysis relative to NVP; type: cell-based; in short: as §3
[14] = test system: Cytochrome P450; assay: Drug metabolism in human primary hepatocytes assessed as Cytochrome P450-mediated formation of 2-OHNVP at 10 uM incubated for 24 to 48 hrs by uHPLC-MS analysis; type: ADME, cell-based
In short: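 Cryoplateable pooled human hepatocytes (10 mixed-sex donors per pool, three lots), adhered overnight, then 10 μM substrate or vehicle (0.1% DMSO) for 24 or 48 h in InVitroGRO CP medium. Medium extracted with 50% acetonitrile, dried, reconstituted in methanol; uHPLC-Orbitrap MS/MS for monooxygenated metabolites, high-resolution MS for O-glucuronide.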

Sequence of Cytochrome P450 2D6 (P10635 whole entry): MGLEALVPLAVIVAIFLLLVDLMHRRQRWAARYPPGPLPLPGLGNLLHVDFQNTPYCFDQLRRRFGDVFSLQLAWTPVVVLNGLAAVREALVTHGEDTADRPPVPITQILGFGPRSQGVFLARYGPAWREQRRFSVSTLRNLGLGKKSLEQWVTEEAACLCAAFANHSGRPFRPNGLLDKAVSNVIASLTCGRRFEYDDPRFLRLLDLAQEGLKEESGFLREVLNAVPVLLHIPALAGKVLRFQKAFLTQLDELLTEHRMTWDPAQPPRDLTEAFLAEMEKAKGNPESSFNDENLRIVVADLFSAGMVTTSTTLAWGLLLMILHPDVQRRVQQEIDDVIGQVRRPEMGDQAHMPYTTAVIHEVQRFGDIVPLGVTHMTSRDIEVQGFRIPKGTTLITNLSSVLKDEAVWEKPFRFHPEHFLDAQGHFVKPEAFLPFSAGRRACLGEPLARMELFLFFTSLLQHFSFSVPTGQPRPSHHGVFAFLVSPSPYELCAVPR

Q: Which results are given for [2H]C([2H])([2H])c1ccnc2c1NC(=O)c1cccnc1N2C1CC1?
A: fold change (FC) [1]: 2.06; Drug metabolism [2]: Metabolite_Detected; fold change (FC) [3]: 1.36; fold change (FC) [4]: -1.85; fold change (FC) [5]: 2.07; Drug metabolism [6]: Metabolite_Detected; fold change (FC) [7]: -1.93; fold change (FC) [8]: 1.59; Drug metabolism [9]: Metabolite_Notdetected; fold change (FC) [10]: -1.86; Drug metabolism [11]: Metabolite_Detected; Drug metabolism [12]: Metabolite_Detected; fold change (FC) [13]: 1.7; Drug metabolism [14]: Metabolite_Detected
